# GPR7 antag: GPR7 receptor antagonists, primary screen, cell-based, fluorescence, single concentration. AID 1861, 2009. actives 1.1% (n = 290,000). GPR7-expressing cells, fluorescence antagonist assay. inhibition, % at 4.4 µM. Neuropeptides B/W receptor type 1 (Homo sapiens), P48145; in the data active = inhibition above about 16%, passing the limit was not always enough;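 note: cells stimulated with the agonist NPW; 0% = agonist with vehicle and 100% = vehicle without agonist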
# TAAR1 antagonist: human TAAR1 antagonists, primary screen, Fluo-8 calcium fluorescence, CHO RD-HGA16 cells. Trace amine-associated receptor 1 (Homo sapiens), Q96RJ0. antagonist. inhibition, % at 3 µM. actives 1.5% (n = 360,000). AID 624466, 2012;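 active = inhibition above a per-plate cutoff, the mean inhibition of test compounds on that plate plus 3 SD, cut at about 49% in these data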;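 note: 0% = DMSO plus EC80 beta-PEA response and 100% = DMSO alone without agonist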
#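 Test system: hTAAR1-expressing CHO RD-HGA16 cells, Gα16-coupled; Probe or stimulus: EC80 β-phenethylamine stimulus; Compound dosing: single nominal final test compound concentration of 3 µM; Timing: 140 s kinetic read after compound, 140 s after agonist; Signal: Fluo-8 calcium-sensitive fluorescence; Measure: % inhibition of agonist calcium response; Controls: DMSO and EC80 PEA controls.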
# CHO parental Ca: ATP-evoked calcium signal inhibitors, parental CHO, primary screen, counter-screen for OX1R antagonist project, cell-based, fluorescence, Fluo-8 calcium dye; actives 0.63% (n = 330,000); parental CHO-K1, ATP-induced calcium, Fluo-8 fluorescence; inhibition, % at 5.6 µM;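 active = inhibition above that plate's mean sample inhibition plus 3 SD, cut at about 26% in these data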;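 note: 0% = ATP-challenged DMSO wells and 100% = DMSO wells without ATP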
#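 Material: Parental CHO cells | Reagent: ATP | Compound dosing: Single nominal dose of 5.6 µM per compound | Detection: Intracellular calcium via Fluo-8 no-wash fluorescent dye | Read-out: % inhibition of ATP-induced calcium mobilization | Benchmarks: Low control ATP plus DMSO, high control DMSO only | Replicates: Singlicate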
# OX1R antag-1: antagonists of human orexin 1 receptor (OX1R) | Orexin/Hypocretin receptor type 1 (Homo sapiens), O43613 | OX1R-expressing cells, FRET antagonist read-out | inhibition, % at 6.6 µM | actives 1.8% (n = 330,000) | AID 485270, 2010; in the data active = inhibition mostly above about 38%, no sharp cut-off; inactive = mostly below about 40%;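 note: 0% = agonist challenge alone and 100% = reference antagonist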
# Target sequence (O43613 whole entry, looked up): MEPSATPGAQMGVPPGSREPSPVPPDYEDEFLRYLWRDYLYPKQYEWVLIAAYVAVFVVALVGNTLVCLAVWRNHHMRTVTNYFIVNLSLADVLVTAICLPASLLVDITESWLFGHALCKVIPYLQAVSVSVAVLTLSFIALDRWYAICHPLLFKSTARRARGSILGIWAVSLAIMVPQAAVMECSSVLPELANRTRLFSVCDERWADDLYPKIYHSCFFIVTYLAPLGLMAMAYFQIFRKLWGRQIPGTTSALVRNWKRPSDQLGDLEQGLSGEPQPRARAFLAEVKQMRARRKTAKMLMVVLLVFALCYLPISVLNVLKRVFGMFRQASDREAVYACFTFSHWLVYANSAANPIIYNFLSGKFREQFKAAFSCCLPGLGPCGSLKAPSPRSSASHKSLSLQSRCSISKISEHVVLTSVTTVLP
# TAAR1 ag: human TAAR1 agonists, primary screen, Fluo-8 calcium fluorescence, CHO RD-HGA16 cells. vehicle wells 0%, saturating PEA agonist 100%. activation, % at 3 µM. actives 0.99% (n = 360,000);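 active = activation above the mean activation of all test compounds in the run plus 3 SD, cut at about 38% in these data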
#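 Repeats: no replicates (n 1) | Material: CHO-derived RD-HGA16 cells with stable Gα16 and human TAAR1 | Technique: Kinetic Fluo-8 calcium fluorescence | Schedule: 17-24 h seeding, 75 min 37 °C dye, 30 min RT | Evaluation: % activation from peak over basal fluorescence ratio, DMSO-to-PEA scaled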
# OX1R antag-2: OX1R (HCRTR1) antagonists, primary screen, fluorescence, CHO/OX1R cells, Fluo-8 calcium, orexin A | Orexin/Hypocretin receptor type 1 (Homo sapiens), O43613 | actives 0.43% (n = 330,000) | AID 434989, 2010 | inhibition, % at 5 µM | Fluo-8 calcium fluorescence;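 active = inhibition above its plate's threshold, mean inhibition of all tested compounds on the plate plus 3 SD, cut at about 37% in these data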;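 note: 0% = orexin A challenge wells and 100% = SB-334867-A antagonist wells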
# The depositor's hits bear a star; . = no result shown. Shown are actives, neighbours in structure and some others; about 4.5% of the full set was active somewhere.
SMILES,GPR7 antag,TAAR1 antagonist,CHO parental Ca,OX1R antag-1,TAAR1 ag,OX1R antag-2
CCN(c1ccccc1)S(=O)(=O)c1ccc(Cl)c(NC(=O)CNCc2ccccc2OC)c1,.,55*,-21,17,5,4
Cc1ccc2nc(CSc3nc(C)cc(C)c3C#N)[nH]c2c1,1,19,-10,41*,5,-28
CCCCCCCC/C=C\CCCCCCCC(=O)NCCc1ccc(O)c(O)c1,.,3,36*,8,14,16
N#CC1=C(N)N2C(=C(C#N)C1c1cccc(Br)c1)Nc1ccccc12 (stereo unspecified),-7,31,-16,32,13,-5
CC(C)CC(=O)Nc1nnc(S(=O)(=O)N2CCc3ccccc32)s1,-5,-4,0,14,0,-12
O=[N+]([O-])c1cnc(Nc2ccccc2)nc1Nc1ccccc1,-7,-15,-6,3,2,-19
O=C(Cc1cn(Cc2ccccc2)c2ccccc12)Nc1ccc(Nc2cccnc2)c(Br)c1,.,-2,.,.,3,.
CC1(Cc2cccc(C(F)(F)F)c2)C(=O)Nc2ccc(-c3ccc(F)c(Cl)c3)cc21 (stereo unspecified),.,-28,.,.,4,.
COc1ccccc1C(=O)NC(=O)COC(=O)CN1C(=O)NC2(CCCCC2C)C1=O (stereo unspecified),.,-10,-6,2,0,-6
c1ccc(CNc2c(-c3cccc(SC4CCCCC4)c3)nc3ccccn23)cc1,.,55*,82*,35,2,73*
CCOCCCN(C(=O)c1snc(C(N)=O)c1N)C(C(=O)NCCC(C)C)c1ccc(Cl)cc1 (stereo unspecified),-10,2,-26,13,7,-38
CCCC(=O)NC(=S)Nc1cccc(NC(=O)c2ccccc2Cl)c1,-3,7,-13,17,1,-6
O=C(CN1C(=O)NC(CCc2ccccc2)C1=O)Nc1ccc(F)c(F)c1F (stereo unspecified),.,19,-7,-3,44*,-1
COc1cccc2c(=O)cc(C)n(CC(=O)Nc3ccc(C)c(C)c3)c12,15,3,47*,49*,8,-1
CN(C)CCCN(C(=O)c1ccc2c(c1)CCCC2)c1nc2cc3c(cc2s1)OCO3,12,-7,-1,11,41*,-7
COc1ccc(Sc2cccc3c2S(=O)(=O)N(C2CC2)C[C@@H](COCc2ccccc2)O3)cc1OC,.,6,.,.,2,.
CC(C)CC(=O)c1c(O)cc(O)c2c1OC1=C(C(=O)C(C)(C)C(=O)C1(C)C)C2CC(C)C (stereo unspecified),.,7,.,.,-1,.
Cc1ccc(NC(=O)c2ccc3c(c2)C(=O)N(c2ccccc2C)C3=O)nc1,.,-2,-20,4,7,-16
CN(Cc1cccc2cnccc12)C(=O)c1cc(COc2ccc(F)cc2F)on1,-6,-22,.,.,4,.
COc1cccc(NC(=O)c2cc(-c3ccc(OC)cc3OC)nc3ccccc23)c1,.,53*,-6,7,10,-19
Cc1cccc(NC(=S)NC(=O)CCc2ccccc2)c1C,-5,32,-23,16,13,-28
O=C(COC(=O)c1cccc2c1C(=O)c1ccccc1C2=O)NC1CCCCC1,-6,49*,-24,22,7,-20
CCCNc1nc(Nc2ccc(C)c(Cl)c2)c2cnn(C)c2n1,-15,-22,-17,3,2,-31
C/C(CCC(C)C)=N\Nc1ccc(S(N)(=O)=O)cc1[N+](=O)[O-],-14,14,-8,25,-3,-16
COc1ccc(CNS(=O)(=O)c2cc(Cl)ccc2N2CC[C@@H](O)C2)cc1,.,16,.,.,7,.
CCOc1ncccc1C(=O)Nc1ccc2nc(C)sc2c1,-5,0,-6,76*,0,-4

# Bioassay records: PubChem, The Scripps Research Institute Molecular Screening Center
